Measured values taken from ChEMBL document CHEMBL4715736, “Identification of anticancer agents based on the thieno[2,3-b]pyridine and 1H-pyrazole molecular scaffolds” (2016).

What follows are molecules tested on CCRF-CEM (assay: Growth inhibition of human CCRF-CEM cells assessed as cell growth at 0.01 uM incubated for 48 hrs by sulforhodamine B assay relative to control). Settings: read-out: Activity.
Assay type: functional
In short: (§1)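 NCI Developmental Therapeutics Program NCI60 panel. Compounds that were active in the 10 µM one-dose screen went on to dose–response testing. Growth at each concentration is expressed relative to untreated control (100%). GI50 (concentration giving 50% of maximal inhibition of proliferation) and TGI (concentration giving total growth inhibition) were derived from the curves.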
`CCc1ccccc1NC(=O)c1sc2nc3c(cc2c1N)C(=O)CCC3` showed a growth at 0.01 µM of 96%.

Each molecule was assayed on NCI-H226 (assay: Growth inhibition of human NCI-H226 cells assessed as cell growth at 0.01 uM incubated for 48 hrs by sulforhodamine B assay relative to control). Settings: read-out: Activity.
Assay type: functional
For `CCc1ccccc1NC(=O)c1sc2nc3c(cc2c1N)C(=O)CCC3`, the growth at 0.01 µM was 89%.

These molecules were tested on SK-MEL-28 (assay: Growth inhibition of human SK-MEL-28 cells assessed as cell growth at 0.01 uM incubated for 48 hrs by sulforhodamine B assay relative to control). Settings: read-out: Activity.
Assay type: functional
`CCc1ccccc1NC(=O)c1sc2nc3c(cc2c1N)C(=O)CCC3` showed a growth at 0.01 µM of 88%.

Each molecule was assayed on HOP-92 (assay: Growth inhibition of human HOP-92 cells assessed as cell growth at 0.1 uM incubated for 48 hrs by sulforhodamine B assay relative to control). Settings: read-out: Activity.
Assay type: functional
With `CCc1ccccc1NC(=O)c1sc2nc3c(cc2c1N)C(=O)CCC3` the growth at 0.1 µM was 69%.

Each molecule was assayed on HCC 2998 (assay: Growth inhibition of human HCC 2998 cells assessed as cell growth at 0.1 uM incubated for 48 hrs by sulforhodamine B assay relative to control). Settings: read-out: Activity.
Assay type: functional
In short: as §1
`CCc1ccccc1NC(=O)c1sc2nc3c(cc2c1N)C(=O)CCC3` was tested, and the growth at 0.1 µM was 96%.

Each molecule was assayed on HCT-116 (assay: Growth inhibition of human HCT-116 cells assessed as cell growth at 0.1 uM incubated for 48 hrs by sulforhodamine B assay relative to control). Settings: read-out: Activity.
Assay type: functional
In the case of `CCc1ccccc1NC(=O)c1sc2nc3c(cc2c1N)C(=O)CCC3`, the growth at 0.1 µM is reported as 99%.

Each molecule was assayed on SK-MEL-5 (assay: Growth inhibition of human SK-MEL-5 cells assessed as cell growth at 0.1 uM incubated for 48 hrs by sulforhodamine B assay relative to control). Settings: read-out: Activity.
Assay type: functional
In the case of `CCc1ccccc1NC(=O)c1sc2nc3c(cc2c1N)C(=O)CCC3`, the growth at 0.1 µM is reported as 82%.

Each molecule was assayed on SK-OV-3 (assay: Growth inhibition of human SK-OV-3 cells assessed as cell growth at 0.1 uM incubated for 48 hrs by sulforhodamine B assay relative to control). Settings: read-out: Activity.
Assay type: functional
In the case of `CCc1ccccc1NC(=O)c1sc2nc3c(cc2c1N)C(=O)CCC3`, the growth at 0.1 µM is reported as 103%.

Each molecule was assayed on RXF 393 (assay: Growth inhibition of human RXF 393 cells assessed as cell growth at 0.1 uM incubated for 48 hrs by sulforhodamine B assay relative to control). Settings: read-out: Activity.
Assay type: functional
`CCc1ccccc1NC(=O)c1sc2nc3c(cc2c1N)C(=O)CCC3` was tested, and the growth at 0.1 µM was 66%.

Each molecule was assayed on MDA-MB-231 (assay: Growth inhibition of human MDA-MB-231 cells assessed as cell growth at 0.1 uM incubated for 48 hrs by sulforhodamine B assay relative to control). Settings: read-out: Activity.
Assay type: functional
`CCc1ccccc1NC(=O)c1sc2nc3c(cc2c1N)C(=O)CCC3` was tested, and the growth at 0.1 µM was 90%.

What follows are molecules tested on T47D (assay: Growth inhibition of human T47D cells assessed as cell growth at 0.1 uM incubated for 48 hrs by sulforhodamine B assay relative to control). Settings: read-out: Activity.
Assay type: functional
For `CCc1ccccc1NC(=O)c1sc2nc3c(cc2c1N)C(=O)CCC3`, the growth at 0.1 µM was 102%.

Each molecule was assayed on HCT-116 (assay: Growth inhibition of human HCT-116 cells assessed as cell growth at 1 uM incubated for 48 hrs by sulforhodamine B assay relative to control). Settings: read-out: Activity.
Assay type: functional
`CCc1ccccc1NC(=O)c1sc2nc3c(cc2c1N)C(=O)CCC3` was tested, and the growth at 1 µM was 27%.

Each molecule was assayed on HT-29 (assay: Growth inhibition of human HT-29 cells assessed as cell growth at 1 uM incubated for 48 hrs by sulforhodamine B assay relative to control). Settings: read-out: Activity.
Assay type: functional
`CCc1ccccc1NC(=O)c1sc2nc3c(cc2c1N)C(=O)CCC3` was tested, and the growth at 1 µM was 13%.

These molecules were tested on SF-268 (assay: Growth inhibition of human SF-268 cells assessed as cell growth at 1 uM incubated for 48 hrs by sulforhodamine B assay relative to control). Settings: read-out: Activity.
Assay type: functional
`CCc1ccccc1NC(=O)c1sc2nc3c(cc2c1N)C(=O)CCC3` was tested, and the growth at 1 µM was 53%.

Each molecule was assayed on LOX IMVI (assay: Growth inhibition of human LOX IMVI cells assessed as cell growth at 1 uM incubated for 48 hrs by sulforhodamine B assay relative to control). Settings: read-out: Activity.
Assay type: functional
`CCc1ccccc1NC(=O)c1sc2nc3c(cc2c1N)C(=O)CCC3` was tested, and the growth at 1 µM was 39%.

These molecules were tested on M14 (assay: Growth inhibition of human M14 cells assessed as cell growth at 1 uM incubated for 48 hrs by sulforhodamine B assay relative to control). Settings: read-out: Activity.
Assay type: functional
`CCc1ccccc1NC(=O)c1sc2nc3c(cc2c1N)C(=O)CCC3` gave a growth at 1 µM of 17%.

The molecules below were run on OVCAR-8 (assay: Growth inhibition of human OVCAR-8 cells assessed as cell growth at 1 uM incubated for 48 hrs by sulforhodamine B assay relative to control). Settings: read-out: Activity.
Assay type: functional
`CCc1ccccc1NC(=O)c1sc2nc3c(cc2c1N)C(=O)CCC3` was tested, and the growth at 1 µM was 60%.

What follows are molecules tested on RXF 393 (assay: Growth inhibition of human RXF 393 cells assessed as cell growth at 1 uM incubated for 48 hrs by sulforhodamine B assay relative to control). Settings: read-out: Activity.
Assay type: functional
In the case of `CCc1ccccc1NC(=O)c1sc2nc3c(cc2c1N)C(=O)CCC3`, the growth at 1 µM is reported as -8%.

What follows are molecules tested on Hs-578T (assay: Growth inhibition of human Hs-578T cells assessed as cell growth at 1 uM incubated for 48 hrs by sulforhodamine B assay relative to control). Settings: read-out: Activity.
Assay type: functional
`CCc1ccccc1NC(=O)c1sc2nc3c(cc2c1N)C(=O)CCC3` showed a growth at 1 µM of 18%.

The molecules below were run on T47D (assay: Growth inhibition of human T47D cells assessed as cell growth at 1 uM incubated for 48 hrs by sulforhodamine B assay relative to control). Settings: read-out: Activity.
Assay type: functional
In the case of `CCc1ccccc1NC(=O)c1sc2nc3c(cc2c1N)C(=O)CCC3`, the growth at 1 µM is reported as 20%.

What follows are molecules tested on HCC 2998 (assay: Growth inhibition of human HCC 2998 cells assessed as cell growth at 100 uM incubated for 48 hrs by sulforhodamine B assay relative to control). Settings: read-out: Activity.
Assay type: functional
In short: as §1
For `CCc1ccccc1NC(=O)c1sc2nc3c(cc2c1N)C(=O)CCC3`, the growth at 100 µM was 3%.

Each molecule was assayed on MDA-MB-435 (assay: Growth inhibition of human MDA-MB-435 cells assessed as cell growth at 100 uM incubated for 48 hrs by sulforhodamine B assay relative to control). Settings: read-out: Activity.
Assay type: functional
`CCc1ccccc1NC(=O)c1sc2nc3c(cc2c1N)C(=O)CCC3` was tested, and the growth at 100 µM was -48%.

The molecules below were run on OVCAR-4 (assay: Growth inhibition of human OVCAR-4 cells assessed as cell growth at 100 uM incubated for 48 hrs by sulforhodamine B assay relative to control). Settings: read-out: Activity.
Assay type: functional
`CCc1ccccc1NC(=O)c1sc2nc3c(cc2c1N)C(=O)CCC3` showed a growth at 100 µM of 8%.

The molecules below were run on MCF7 (assay: Growth inhibition of human MCF7 cells assessed as cell growth at 100 uM incubated for 48 hrs by sulforhodamine B assay relative to control). Settings: read-out: Activity.
Assay type: functional
Work on `CCc1ccccc1NC(=O)c1sc2nc3c(cc2c1N)C(=O)CCC3` yielded a growth at 100 µM of 9%.

These molecules were tested on SR (assay: Growth inhibition of human SR cells incubated for 48 hrs by sulforhodamine B assay). Settings: not given.
Assay type: functional
In short: (§2)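 NCI DTP 60-line human tumour panel. Dose-response curves were run only for ligands active in the initial 10 µM screen. GI50 (concentration giving 50% of maximal inhibition of proliferation) and TGI (concentration giving total growth inhibition) were derived from these curves.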
Molecule `CCc1ccccc1NC(=O)c1sc2nc3c(cc2c1N)C(=O)CCC3` has a GI50 of 406 nM, an LC50 of over 100 µM and a TGI of over 100 µM.

What follows are molecules tested on SNB-75 (assay: Growth inhibition of human SNB-75 cells incubated for 48 hrs by sulforhodamine B assay). Settings: not given.
Assay type: functional
In short: as §2
Work on `CCc1ccccc1NC(=O)c1sc2nc3c(cc2c1N)C(=O)CCC3` yielded a GI50 of 193 nM, an LC50 of over 100 µM and a TGI of 55.1 µM.

What follows are molecules tested on MDA-MB-435 (assay: Growth inhibition of human MDA-MB-435 cells incubated for 48 hrs by sulforhodamine B assay). Settings: not given.
Assay type: functional
In short: (§3)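 NCI60 panel at the NCI Developmental Therapeutics Program. Only compounds active in the 10 µM screen went to dose-response testing. GI50, the concentration giving 50% of maximal inhibition of proliferation, and TGI, the concentration giving total growth inhibition, were derived from the dose-response curves.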
`CCc1ccccc1NC(=O)c1sc2nc3c(cc2c1N)C(=O)CCC3` was tested, and the GI50 was 46.4 nM and the TGI was 225 nM.

Same assay, conditions: read-out: LC50 (the source's name)
With `CCc1ccccc1NC(=O)c1sc2nc3c(cc2c1N)C(=O)CCC3` the CC50 was over 100 µM.

Each molecule was assayed on SK-MEL-28 (assay: Growth inhibition of human SK-MEL-28 cells incubated for 48 hrs by sulforhodamine B assay). Settings: not given.
Assay type: functional
In short: as §2
Work on `CCc1ccccc1NC(=O)c1sc2nc3c(cc2c1N)C(=O)CCC3` yielded a GI50 of 1 nM, an LC50 of over 100 µM and a TGI of over 100 µM.

The molecules below were run on OVCAR-5 (assay: Growth inhibition of human OVCAR-5 cells incubated for 48 hrs by sulforhodamine B assay). Settings: not given.
Assay type: functional
In short: as §2
Molecule `CCc1ccccc1NC(=O)c1sc2nc3c(cc2c1N)C(=O)CCC3` has a GI50 of 39.2 nM and a TGI of over 100 µM.

Same assay, conditions: read-out: LC50 (the source's name)
`CCc1ccccc1NC(=O)c1sc2nc3c(cc2c1N)C(=O)CCC3` was tested, and the CC50 was over 100 µM.

Each molecule was assayed on OVCAR-8 (assay: Growth inhibition of human OVCAR-8 cells incubated for 48 hrs by sulforhodamine B assay). Settings: not given.
Assay type: functional
In short: as §2
`CCc1ccccc1NC(=O)c1sc2nc3c(cc2c1N)C(=O)CCC3` showed a GI50 of 2520 nM and a TGI of over 100 µM.

Same assay, conditions: read-out: LC50 (the source's name)
Work on `CCc1ccccc1NC(=O)c1sc2nc3c(cc2c1N)C(=O)CCC3` yielded a CC50 of over 100 µM.

These molecules were tested on CAKI-1 (assay: Growth inhibition of human CAKI-1 cells incubated for 48 hrs by sulforhodamine B assay). Settings: not given.
Assay type: functional
In short: as §1
`CCc1ccccc1NC(=O)c1sc2nc3c(cc2c1N)C(=O)CCC3` showed a GI50 of 504 nM and a TGI of over 100 µM.

Same assay, conditions: read-out: LC50 (the source's name)
Work on `CCc1ccccc1NC(=O)c1sc2nc3c(cc2c1N)C(=O)CCC3` yielded a CC50 of over 100 µM.

Each molecule was assayed on MCF7 (assay: Growth inhibition of human MCF7 cells incubated for 48 hrs by sulforhodamine B assay). Settings: not given.
Assay type: functional
In short: as §3
For `CCc1ccccc1NC(=O)c1sc2nc3c(cc2c1N)C(=O)CCC3`, the GI50 was 312 nM and the TGI was over 100 µM.

Same assay, conditions: read-out: LC50 (the source's name)
For `CCc1ccccc1NC(=O)c1sc2nc3c(cc2c1N)C(=O)CCC3`, the CC50 was over 100 µM.
